Source: ChEMBL document CHEMBL1806434, “Acyclic nucleoside phosphonates with a branched 2-(2-phosphonoethoxy)ethyl chain: efficient synthesis and antiviral activity” (Bioorg Med Chem, 2011)
Calls of active or inactive are those of the source. No cut-off for these calls is given here.

Columns and labels:
Human alphaherpesvirus 3 [1] = test: Antiviral activity against Varicella-zoster virus strain OKA expressing thymidine kinase assessed as reduction of virus induced cytopathicity by cell based assay; format: functional; conditions: Human alphaherpesvirus 3, strain Oka vaccine
Summary of the method: (§1)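 Confluent cell monolayers infected with 100 CCID50 virus, or 20 PFU for plaque assays, then incubated with serial compound dilutions. Host cells listed for the non-HIV panel are HEL fibroblasts, Vero, HeLa, CRFK or MDCK. Cytopathicity is scored, or plaques counted for VZV, once infected untreated controls reach full CPE.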

Human alphaherpesvirus 3 [2] = test: Antiviral activity against thymidine kinase-deficient Varicella-zoster virus 07/1 assessed as reduction of virus induced cytopathicity by cell based assay; format: functional, organism-based; conditions: Human alphaherpesvirus 3, 07/1; summary of the method: as §1
Human alphaherpesvirus 1 [3] = test: Antiviral activity against Herpes simplex virus 1 strain KOS assessed as reduction of virus induced cytopathicity by cell based assay; format: functional, organism-based; conditions: Human alphaherpesvirus 1, KOS; summary of the method: as §1
Human alphaherpesvirus 2 = test: Antiviral activity against Herpes simplex virus 2 strain G assessed as reduction of virus induced cytopathicity by cell based assay; format: functional, organism-based; conditions: Human alphaherpesvirus 2, strain G; summary of the method: as §1
Human alphaherpesvirus 1 [4] = test: Antiviral activity against thymidine kinase-deficient acyclovir-resistant Herpes simplex virus 1 strain KOS assessed as reduction of virus induced cytopathicity by cell based assay; format: functional, organism-based; conditions: Human alphaherpesvirus 1, KOS; summary of the method: as §1
Human betaherpesvirus 5 [5] = test: Antiviral activity against Human cytomegalovirus Davis assessed as reduction of virus induced cytopathicity by cell based assay; format: functional, organism-based; conditions: Human betaherpesvirus 5, Davis; summary of the method: as §1
[6] = Cytotoxicity against human HEL cells assessed as alteration of cell morphology after 3 days by microscopic analysis; format: cell-based
Summary of the method: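 MCC taken as the lowest compound concentration producing microscopically detectable alteration of HEL fibroblast morphology.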

HEL = test: Cytotoxicity against human HEL cells after 3 days by coulter counter; format: cell-based; conditions: 72 h
Summary of the method: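 HEL cells seeded at 5 × 10^3 cells/well and allowed to proliferate for 24 h, then exposed to a range of compound concentrations for 3 days at 37 °C. Cells counted with a Coulter counter.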

[7] = Selectivity index, ratio CC50 for human HEL cells to EC50 for Varicella-zoster virus YS expressing thymidine kinase; format: toxicity, cell-based; conditions: read-out: Ratio CC50/EC50
Summary of the method: (§2)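 HEL fibroblasts seeded at 5 × 10^3 cells/well and allowed to grow 24 h. Medium with compound dilutions is then added and cells are incubated 3 days at 37 °C before Coulter counting. CC50, the concentration halving cell number relative to untreated controls, is read from plots. SI is CC50 divided by the antiviral EC50 from the CPE or plaque-reduction assay in HEL cells.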

[8] = Selectivity index, ratio CC50 for human HEL cells to EC50 for Varicella-zoster virus strain OKA expressing thymidine kinase; format: toxicity, cell-based; conditions: read-out: Ratio CC50/EC50; summary of the method: as §2
[9] = Selectivity index, ratio CC50 for human HEL cells to EC50 for thymidine kinase-deficient Varicella-zoster virus 07/1; format: toxicity, cell-based; conditions: read-out: Ratio CC50/EC50; summary of the method: as §2
[10] = Selectivity index, ratio CC50 for human HEL cells to EC50 for thymidine kinase-deficient Varicella-zoster virus YS/R; format: toxicity, cell-based; conditions: read-out: Ratio CC50/EC50; summary of the method: as §2
[11] = Selectivity index, ratio CC50 for human HEL cells to EC50 for Herpes simplex virus 1 strain KOS; format: toxicity, cell-based; conditions: read-out: Ratio CC50/EC50; summary of the method: as §2
[12] = Selectivity index, ratio CC50 for human HEL cells to EC50 for Herpes simplex virus 2 strain G; format: toxicity, cell-based; conditions: read-out: Ratio CC50/EC50; summary of the method: as §2
[13] = Selectivity index, ratio CC50 for human HEL cells to EC50 for thymidine kinase-deficient acyclovir-resistant Herpes simplex virus 1 strain KOS; format: toxicity, cell-based; conditions: read-out: Ratio CC50/EC50; summary of the method: as §2
[14] = Selectivity index, ratio CC50 for human HEL cells to EC50 for Human cytomegalovirus strain AD169; format: toxicity, cell-based; conditions: read-out: Ratio CC50/EC50; summary of the method: as §2
[15] = Selectivity index, ratio CC50 for human HEL cells to EC50 for Human cytomegalovirus Davis; format: toxicity, cell-based; conditions: read-out: Ratio CC50/EC50; summary of the method: as §2
[16] = Selectivity index, ratio CC50 for human HEL cells to EC50 for Vaccinia virus Lederle; format: toxicity, cell-based; conditions: read-out: Ratio CC50/EC50; summary of the method: as §2
Human alphaherpesvirus 3 [17] = test: Antiviral activity against Varicella-zoster virus YS expressing thymidine kinase assessed as reduction of virus induced cytopathicity by cell based assay; format: functional, organism-based; conditions: Human alphaherpesvirus 3, YS
Human alphaherpesvirus 3 [18] = test: Antiviral activity against thymidine kinase-deficient Varicella-zoster virus YS/R assessed as reduction of virus induced cytopathicity by cell based assay; format: functional, organism-based; conditions: Human alphaherpesvirus 3, YS/R
Vaccinia virus = test: Antiviral activity against Vaccinia virus Lederle assessed as reduction of virus induced cytopathicity by cell based assay; format: functional, organism-based; conditions: Orthopoxvirus vaccinia; summary of the method: as §1
L1210 = test: Cytostatic activity against mouse L1210 cells; format: functional
FM3A = test: Cytostatic activity against mouse FM3A cells; format: functional
CCRF-CEM = test: Cytostatic activity against human CEM cells; format: cell-based
[19] = system: Human immunodeficiency virus 1; test: Antiviral activity against Human immunodeficiency virus type1 3B infected in human CEM cells assessed as HIV-induced CEM giant cell formation after 4 days by microscopic analysis; format: functional, organism-based; conditions: Human immunodeficiency virus 1, 3B, CCRF-CEM, 96 h
Summary of the method: (§3)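 Human CEM cells (~3 × 10^5 cells/ml) infected with 100 CCID50/ml of HIV-1 (IIIB) or HIV-2 (ROD), then seeded into wells holding compound dilutions. After 4 days at 37 °C, HIV-induced giant cell formation is scored by microscopy.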

[20] = system: Human immunodeficiency virus 2; test: Antiviral activity against Human immunodeficiency virus type 2 ROD infected in human CEM cells assessed as HIV-induced CEM giant cell formation after 4 days by microscopy; format: functional, organism-based; conditions: Human immunodeficiency virus 2, ISOLATE ROD, CCRF-CEM, 96 h; summary of the method: as §3
[21] = system: Vesicular stomatitis virus; test: Antiviral activity against Vesicular stomatitis virus assessed as reduction of virus induced cytopathicity by cell based assay; format: functional, organism-based; summary of the method: as §1
Coxsackievirus B4 = test: Antiviral activity against Coxsackievirus B4 assessed as reduction of virus induced cytopathicity by cell based assay; format: functional, organism-based
Summary of the method: (§4)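 Confluent cell monolayers in 96-well plates (HEL, Vero, HeLa, CRFK or MDCK; the cell type per virus is not specified) infected with 100 CCID50 virus or 20 PFU and incubated with serial compound dilutions. Cytopathicity scored once it was complete in untreated infected controls.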

[22] = system: Respiratory syncytial virus; test: Antiviral activity against Respiratory syncytial virus Long assessed as reduction of virus induced cytopathicity by cell based assay; format: functional, organism-based; summary of the method: as §4
Human respirovirus 3 = test: Antiviral activity against Human parainfluenza virus 3 assessed as reduction of virus induced cytopathicity by cell based assay; format: functional, organism-based; summary of the method: as §4
[23] = system: Mammalian orthoreovirus 1; test: Antiviral activity against Reovirus-1 assessed as reduction of virus induced cytopathicity by cell based assay; format: functional, organism-based; summary of the method: as §4
Sindbis virus = test: Antiviral activity against Sindbis virus assessed as reduction of virus induced cytopathicity by cell based assay; format: functional, organism-based; summary of the method: as §4
Punta Toro virus = test: Antiviral activity against Punta Toro virus assessed as reduction of virus induced cytopathicity by cell based assay; format: functional, organism-based; summary of the method: as §4
Human betaherpesvirus 5 [24] = test: Antiviral activity against Human cytomegalovirus strain AD169 assessed as reduction of virus induced cytopathicity by cell based assay; format: functional, organism-based; conditions: Human betaherpesvirus 5, AD169; summary of the method: as §1

Row | Structure (SMILES) | EC50 (Human alphaherpesvirus 3 [1]) [µM] | EC50 (Human alphaherpesvirus 3 [2]) [µM] | EC50 (Human alphaherpesvirus 1 [3]) [µM] | EC50 (Human alphaherpesvirus 2) [µM] | EC50 (Human alphaherpesvirus 1 [4]) [µM] | EC50 (Human betaherpesvirus 5 [5]) [µM] | MCC at 72 h [6] [µM] | CC50 (HEL) [µM] | selectivity ratio [7] | selectivity ratio [8] | selectivity ratio [9] | selectivity ratio [10] | selectivity ratio [11] | selectivity ratio [12] | selectivity ratio [13] | selectivity ratio [14] | selectivity ratio [15] | selectivity ratio [16] | EC50 (Human alphaherpesvirus 3 [17]) [µM] | EC50 (Human alphaherpesvirus 3 [18]) [µM] | further results
1 | Nc1ccn(C[C@@H](CO)OCP(=O)(O)O)c(=O)n1 [CIDOFOVIR] | 0.29 | 0.1 | 1.3 | 0.9 | 1 | 0.7 | > 317 | 254 | 880 | 880 | 880 | 880 | 322 | 322 | 322 | 195 | 195 | 35 | – | – | –
2 | CC(CP(=O)(O)O)OCCn1cnc2c(N)ncnc21 (stereo not drawn) | 0.07 | 0.11 | 1.3 | 2.3 | 1.7 | 0.9 | 322 | 13 | 120 | 120 | 120 | 120 | 6 | 6 | 6 | 14 | 14 | < 1 | 0.1 | 0.07 | EC50 (Vaccinia virus): 27 µM; CC50 (L1210): 10 µM; CC50 (FM3A): 2.7 µM; CC50 (CCRF-CEM): 20 µM; EC50 [19]: 11 µM; EC50 [20]: 9 µM; Activity [21]: inactive; Activity (Coxsackievirus B4): inactive; Activity [22]: inactive; Activity (Human respirovirus 3): inactive; Activity [23]: inactive; Activity (Sindbis virus): inactive; Activity (Punta Toro virus): inactive
3 | CCC(CP(=O)(O)O)OCCn1cnc2c(N)ncnc21 (stereo not drawn) | 19 | 22 | 238 | 286 | 251 | 243 | > 317 | > 317 | – | – | – | – | – | – | – | – | – | – | 42 | 43 | EC50 (Human betaherpesvirus 5 [24]): 159 µM; EC50 (Vaccinia virus): > 317 µM; CC50 (L1210): > 660 µM; CC50 (FM3A): 432 µM; CC50 (CCRF-CEM): > 660 µM; Activity [21]: inactive; Activity (Coxsackievirus B4): inactive; Activity [22]: inactive; Activity (Human respirovirus 3): inactive; Activity [23]: inactive; Activity (Sindbis virus): inactive; Activity (Punta Toro virus): inactive
